From ChEMBL document CHEMBL4613213, “Anibamine and Its Analogues: Potent Antiplasmodial Agents from Aniba citrifolia” (J Nat Prod, 2020)
Activity calls are given as the source filed them. No cut-off for these calls is given here.

Columns and labels:
Plasmodium falciparum [1] = test: Antiplasmodial activity against Plasmodium falciparum Dd2 assessed as reduction in parasite growth after 72 hrs by SYBR Green 1 staining based assay; format: functional, organism-based
How it was run: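 Dd2 cultures started at ring stage, 1% hematocrit and 1% parasitemia. Grown 72 h at 37 °C in 5% CO2/5% O2/90% N2 across increasing drug concentrations. Viability read by SYBR Green I DNA quantitation in lysis buffer. IC50 from nonlinear regression; mean of three independent determinations, each in triplicate, ± SEM.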

Plasmodium falciparum [2] = test: Antiplasmodial activity against Plasmodium falciparum Dd2 schizonts form infected in erythrocytes assessed as reduction in reinvasion at 0.5 uM after 6 hrs by Giemsa staining based light microscopic method; format: functional, organism-based
How it was run: (§1)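 Compound added at schizont stage (40–42 post-invasion). Morphology assessed on Giemsa-stained thin blood smears at 6, 24 and 48 h of treatment and compared with untreated controls. Two or more independent experiments.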

[3] = Hemolytic activity in human RBC; format: cell-based, Erythrocyte; conditions: human red blood cells (erythrocytes)
Plasmodium falciparum [4] = test: Antiplasmodial activity against Plasmodium falciparum Dd2 schizonts form infected in erythrocytes assessed as reduction in ring stage formation at 0.5 uM after 6 hrs by Giemsa staining based light microscopic method; format: functional, organism-based; how it was run: as §1
Plasmodium falciparum [5] = test: Antiplasmodial activity against Plasmodium falciparum Dd2 schizonts form infected in erythrocytes assessed as reduction in trophozoites formation at 0.5 uM after 48 hrs by Giemsa staining based light microscopic method; format: functional, organism-based; how it was run: as §1
Plasmodium falciparum [6] = test: Antiplasmodial activity against Plasmodium falciparum Dd2 schizonts form infected in erythrocytes assessed as reduction in parasite growth at 0.5 uM after 6 hrs by Giemsa staining based light microscopic method; format: functional, organism-based; how it was run: as §1
Plasmodium falciparum [7] = test: Antiplasmodial activity against Plasmodium falciparum Dd2 schizonts form infected in erythrocytes assessed as morphological defects at 0.5 uM after 48 hrs by Giemsa staining based light microscopic method; format: functional, organism-based; how it was run: as §1
A2780 = test: Cytotoxicity against human A2780 cells assessed as reduction in cell viability after 2 days by AlamarBlue assay; format: ADME, cell-based; conditions: A2780, 48 h
Plasmodium falciparum [8] = test: Antiplasmodial activity against Plasmodium falciparum Dd2 schizonts form infected in erythrocytes assessed as reduction in parasite growth at 1.25 uM after 6 hrs by Giemsa staining based light microscopic method; format: functional, organism-based
How it was run: (§2)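 Dd2 intraerythrocytic cultures were treated either at ring stage (2–4 h post-invasion) or at schizont stage (40–42 post-invasion). Development and morphology were followed by light microscopy of Giemsa-stained thin blood smears at 6, 24, 48 and 72 h of treatment and compared with untreated controls. Data come from two or more independent experiments.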

Plasmodium falciparum [9] = test: Antiplasmodial activity against Plasmodium falciparum Dd2 schizonts form infected in erythrocytes assessed as reduction in reinvasion at 1.25 uM after 6 hrs by Giemsa staining based light microscopic method; format: functional, organism-based; how it was run: as §2
Plasmodium falciparum [10] = test: Antiplasmodial activity against Plasmodium falciparum Dd2 schizonts form infected in erythrocytes assessed as reduction in ring stage formation at 1.25 uM after 6 hrs by Giemsa staining based light microscopic method; format: functional, organism-based; how it was run: as §2
Plasmodium falciparum [11] = test: Antiplasmodial activity against Plasmodium falciparum Dd2 ring stage form infected in erythrocytes assessed as reduction in parasite growth at 0.5 uM after 6 to 72 hrs by Giemsa staining based light microscopic method; format: functional, organism-based
How it was run: (§3)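 Compound added at ring stage (2–4 h post-invasion). Development followed on Giemsa-stained thin blood smears after 6, 24, 48 and 72 h of treatment and compared with untreated controls. Two or more independent experiments.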

Plasmodium falciparum [12] = test: Antiplasmodial activity against Plasmodium falciparum Dd2 ring stage form infected in erythrocytes assessed as reduction in reinvasion at 0.5 uM after 48 to 72 hrs by Giemsa staining based light microscopic method; format: functional, organism-based; how it was run: as §3
Plasmodium falciparum [13] = test: Antiplasmodial activity against Plasmodium falciparum Dd2 schizonts form infected in erythrocytes assessed as reduction in trophozoites formation at 1 uM after 48 hrs by Giemsa staining based light microscopic method; format: functional, organism-based; how it was run: as §1
Plasmodium falciparum [14] = test: Antiplasmodial activity against Plasmodium falciparum Dd2 schizonts form infected in erythrocytes assessed as reduction in parasite growth at 1 uM after 6 hrs by Giemsa staining based light microscopic method; format: functional, organism-based; how it was run: as §1
Plasmodium falciparum [15] = test: Antiplasmodial activity against Plasmodium falciparum Dd2 schizonts form infected in erythrocytes assessed as morphological defects formation at 1 uM after 48 hrs by Giemsa staining based light microscopic method; format: functional, organism-based; how it was run: as §1
Plasmodium falciparum [16] = test: Antiplasmodial activity against Plasmodium falciparum Dd2 schizonts form infected in erythrocytes assessed as reduction in ring stage formation at 1 uM after 6 hrs by Giemsa staining based light microscopic method; format: functional, organism-based; how it was run: as §1
Plasmodium falciparum [17] = test: Antiplasmodial activity against Plasmodium falciparum Dd2 schizonts form infected in erythrocytes assessed as reduction in reinvasion at 1 uM after 6 hrs by Giemsa staining based light microscopic method; format: functional, organism-based; how it was run: as §1
[18] = Plasmodium falciparum, Dd2, 72 h, read-out: IC50

SMILES: CCCCCCCC/C=C\c1c(C)nc(CCCOC)c(/C=C/CCCCCCCC)c1C
- IC50 (Plasmodium falciparum [1]; [18]): > 20 µM

SMILES: CCCCCCCC/C=C\c1c(C)nc(C)c(/C=C/CCCCCCCC)c1C
- IC50 (Plasmodium falciparum [1]; [18]): 20 µM

SMILES: CCCCCCCC/C=C\c1c(C)cc(C)nc1C
- IC50 (Plasmodium falciparum [1]; [18]): > 20 µM

SMILES: CCCCCCCC/C=C\c1c(C)c(/C=C\CCCCCCCC)c2[n+](c1C)CCCCC2
- Activity (Plasmodium falciparum [2]): inactive
- IC50 (Plasmodium falciparum [1]; [18]): 0.067 µM
- HC50 [3]: > 58 µM
- Activity (Plasmodium falciparum [4]): inactive
- Activity (Plasmodium falciparum [5]): Active
- Activity (Plasmodium falciparum [6]): inactive
- Activity (Plasmodium falciparum [7]): Active

SMILES: CCCCCCCC/C=C/c1c(C)nc(C)c(/C=C/CCCCCCCC)c1C
- IC50 (Plasmodium falciparum [1]; [18]): > 20 µM

SMILES: CCCCCCCCCCc1c(C)nc(C)c(CCCCCCCCCC)c1C
- IC50 (Plasmodium falciparum [1]; [18]): > 20 µM

SMILES: C=CC[C@@]12C=C(OC)C(=O)[C@@H]([C@@H](c3ccc4c(c3)OCO4)[C@@H]1C)[C@@H]2O
- IC50 (Plasmodium falciparum [1]; [18]): > 100 µM
- IC50 (A2780): 10 to 50 µM

SMILES: CCCCCCCC/C=C\c1c(C)cc(C)nc1CCCOC
- IC50 (Plasmodium falciparum [1]; [18]): 8.8 µM

SMILES: CCCCCCCC/C=C/c1c(C)c(/C=C/CCCCCCCC)c2[n+](c1C)CCC2
- Activity (Plasmodium falciparum [2]): inactive
- IC50 (Plasmodium falciparum [1]; [18]): 0.096 µM
- HC50 [3]: > 58 µM
- Activity (Plasmodium falciparum [4]): inactive
- Activity (Plasmodium falciparum [5]): Active
- Activity (Plasmodium falciparum [6]): inactive
- Activity (Plasmodium falciparum [7]): Active

SMILES: CCCCCCCC/C=C/c1c(C)cc(C)nc1C
- IC50 (Plasmodium falciparum [1]; [18]): > 20 µM

SMILES: CCCCCCCC/C=C\c1c(C)c(/C=C\CCCCCCCC)c2[n+](c1C)CCC2
- Activity (Plasmodium falciparum [8]): inactive
- Activity (Plasmodium falciparum [2]): inactive
- Activity (Plasmodium falciparum [9]): inactive
- Activity (Plasmodium falciparum [10]): inactive
- Activity (Plasmodium falciparum [4]): inactive
- Activity (Plasmodium falciparum [5]): Active
- Activity (Plasmodium falciparum [6]): inactive
- Activity (Plasmodium falciparum [7]): Active

SMILES: CCCCCCCC/C=C\c1c(CCCOC)nc(C)c(/C=C/CCCCCCCC)c1C
- IC50 (Plasmodium falciparum [1]; [18]): > 20 µM

SMILES: CCCCCCCC/C=C\c1c(C)nc(C)c(/C=C\CCCCCCCC)c1C
- IC50 (Plasmodium falciparum [1]; [18]): > 20 µM

SMILES: CCCCCCCCCCc1c(C)nc(CCCOC)c(CCCCCCCCCC)c1C
- IC50 (Plasmodium falciparum [1]; [18]): > 20 µM

SMILES: CCCCCCCCCCc1c(C)c(CCCCCCCCCC)c2[n+](c1C)CCCC2
- Activity (Plasmodium falciparum [2]): inactive
- IC50 (Plasmodium falciparum [1]; [18]): 0.058 µM
- HC50 [3]: > 58 µM
- Activity (Plasmodium falciparum [4]): inactive
- Activity (Plasmodium falciparum [5]): Active
- Activity (Plasmodium falciparum [6]): inactive
- Activity (Plasmodium falciparum [7]): Active

SMILES: CCCCCCCCCCc1c(C)cc(C)nc1CCCOC
- IC50 (Plasmodium falciparum [1]; [18]): > 20 µM

SMILES: CCCCCCCCCCc1c(C)cc(C)[n+]2c1CCC2
- Activity (Plasmodium falciparum [11]): inactive
- Activity (Plasmodium falciparum [2]): inactive
- IC50 (Plasmodium falciparum [1]; [18]): 0.06 µM
- Activity (Plasmodium falciparum [4]): inactive
- Activity (Plasmodium falciparum [12]): inactive
- Activity (Plasmodium falciparum [6]): inactive

SMILES: C.C=CC[C@]1(C(=O)OC)CC(=O)C[C@H](c2ccc3c(c2)OCO3)[C@H]1C
- IC50 (Plasmodium falciparum [1]; [18]): > 100 µM
- IC50 (A2780): > 10 µM

SMILES: C=CC[C@@]1(OC)C=C2C(=CC1=O)O[C@H](c1ccc3c(c1)OCO3)[C@H]2C
- IC50 (Plasmodium falciparum [1]): Not Active
- IC50 (A2780): 10 to 50 µM

SMILES: CCCCCCCC/C=C/c1c(C)c(/C=C/CCCCCCCC)c2[n+](c1C)CCCCC2
- Activity (Plasmodium falciparum [2]): inactive
- IC50 (Plasmodium falciparum [1]; [18]): 0.06 µM
- HC50 [3]: > 58 µM
- Activity (Plasmodium falciparum [4]): inactive
- Activity (Plasmodium falciparum [5]): Active
- Activity (Plasmodium falciparum [6]): inactive
- Activity (Plasmodium falciparum [7]): Active

SMILES: CCCCCCCC/C=C/c1c(C)c(/C=C/CCCCCCCC)c2[n+](c1C)CCCC2
- Activity (Plasmodium falciparum [13]): Active
- IC50 (Plasmodium falciparum [1]; [18]): 0.061 µM
- Activity (Plasmodium falciparum [14]): inactive
- HC50 [3]: > 58 µM
- Activity (Plasmodium falciparum [15]): Active
- Activity (Plasmodium falciparum [16]): inactive
- Activity (Plasmodium falciparum [17]): inactive
